{"source": "ChEMBL document CHEMBL4265982", "about": "“Hybrid compounds from chalcone and 1,2-benzothiazine pharmacophores as selective inhibitors of alkaline phosphatase isozymes” (Eur J Med Chem, 2018)", "key": {"[1]": {"target": "T1, Alkaline phosphatase, tissue-nonspecific isozyme (Homo sapiens, UniProt P05186)", "T1 sequence (P05186 whole entry)": "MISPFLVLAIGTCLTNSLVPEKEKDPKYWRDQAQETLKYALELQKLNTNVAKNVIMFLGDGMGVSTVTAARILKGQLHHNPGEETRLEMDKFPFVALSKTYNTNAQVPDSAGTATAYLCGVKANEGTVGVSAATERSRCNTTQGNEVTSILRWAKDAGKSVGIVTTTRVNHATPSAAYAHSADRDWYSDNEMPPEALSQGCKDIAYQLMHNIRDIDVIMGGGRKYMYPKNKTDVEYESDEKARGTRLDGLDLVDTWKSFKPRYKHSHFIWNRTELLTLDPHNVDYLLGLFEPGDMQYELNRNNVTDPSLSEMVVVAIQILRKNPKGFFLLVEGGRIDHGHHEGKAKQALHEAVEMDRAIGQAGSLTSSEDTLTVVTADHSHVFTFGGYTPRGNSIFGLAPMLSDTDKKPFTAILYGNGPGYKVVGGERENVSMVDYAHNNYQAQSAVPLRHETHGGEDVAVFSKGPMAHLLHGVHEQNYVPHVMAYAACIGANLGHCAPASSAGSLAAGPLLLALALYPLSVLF", "test": "Inhibition of human TNAP expressed in African green monkey COS7 cell membranes using CDP-star as substrate pretreated for 5 to 10 mins followed by substrate addition and measured after 15 to 20 mins by […]"}, "[2]": {"target": "T2, Intestinal-type alkaline phosphatase (Homo sapiens, UniProt P09923)", "test": "Inhibition of human IAP expressed in African green monkey COS7 cell membranes using CDP-star as substrate pretreated for 5 to 10 mins followed by substrate addition and measured after 15 to 20 mins by […]", "procedure,_shortened": "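Enzyme from transfected COS-7 lysates (h-TNAP 46 ng/well, h-IAP 57 ng/well), stored with 7.5% glycerol at -80 °C. Inhibitor tested up to 200 μM, final DMSO 1%, in 3 M DEA pH 9.8 with 2.5 mM MgCl2 and 0.05 mM ZnCl2. Preincubation 37 °C for 5–10 min, then CDP-Star added. Luminescence read after 15–20 min. IC50 from curve fitting, mean ± SEM, n = 3.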"}, "Homo sapiens": {"species": "Homo sapiens", "test": "Selectivity index, ratio of IC50 for human TNAP expressed in African green monkey COS7 cell membranes to IC50 for human IAP expressed in African green monkey COS7 cell membranes", "procedure,_shortened": "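Ratio of IC50 at h-TNAP to IC50 at h-IAP. Each IC50 is from the CDP-Star luminescence assay on lysates of transfected COS-7 cells, pH 9.8 DEA buffer. Index > 1 means selectivity for h-IAP; < 1 means selectivity for h-TNAP.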"}, "HeLa": {"test_system": "HeLa", "test": "Cytotoxicity against human HeLa cells assessed as cell growth inhibition at 100 uM after 24 hrs by MTT assay", "assay_type": "functional", "details": "read-out: GI", "procedure,_shortened": "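HeLa cells seeded overnight at 2.5 × 10⁴ cells/mL, then exposed to compound (final 100 μM) for 24 h at 37 °C. MTT (5 μg/well) added for 4 h, then solubilised with 50% isopropanol/10% SDS. OD read at 570 nm minus 690 nm background. Percent inhibition relative to untreated control; triplicate, mean of three independent experiments ± SEM.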"}, "[3]": {"target": "T3, Alkaline phosphatase, tissue-nonspecific isozyme (Homo sapiens) (UniProt P05186)", "T3 sequence (whole entry)": "T1 sequence (P05186 whole entry)", "test": "Non-competitive inhibition of human TNAP expressed in African green monkey COS7 cell membranes up to 0.3 uM using CDP-star as substrate pretreated for 5 to 10 mins followed by substrate addition and measured after 15 to 20 mins by double reciprocal plot analysis", "procedure,_shortened": "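Kinetics: double reciprocal plots of initial velocity versus CDP-Star concentration at several inhibitor concentrations. Enzyme is lysate of COS-7 cells transfected with h-TNAP plasmid (lipofectamine, 5 h, 37 °C, harvested 40–72 h). Buffer 3 M DEA pH 9.8, 2.5 mM MgCl2, 0.05 mM ZnCl2. Preincubation 5–10 min at 37 °C, luminescence read 15–20 min after substrate.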"}, "[4]": {"target": "T3, Alkaline phosphatase, tissue-nonspecific isozyme (Homo sapiens)", "test": "Potency index, ratio of levamisole IC50 to test compound IC50 for human TNAP"}, "[5]": {"target": "T2, Intestinal-type alkaline phosphatase", "test": "Competitive inhibition of human IAP expressed in African green monkey COS7 cell membranes up to 1.5 uM using CDP-star as substrate pretreated for 5 to 10 mins followed by substrate addition and measured after 15 to 20 mins by double reciprocal plot analysis"}}, "note": "Calls of active or inactive are those of the source. The rule behind the calls is not given here."}
{"smiles": "O=C1/C(=C/c2ccccc2)NS(=O)(=O)c2ccccc21", "values": [{"measurement": "IC50", "setting": "[1]", "value": 0.66, "unit": "µM"}, {"measurement": "IC50", "setting": "[2]", "value": 1.78, "unit": "µM"}, {"measurement": "Ratio IC50", "setting": "Homo sapiens", "value": 0.4}, {"measurement": "inhibition of growth at 100 µM", "setting": "HeLa", "value": 19, "unit": "%"}]}
{"smiles": "COc1ccccc1/C=C1\\NS(=O)(=O)c2ccccc2C1=O", "values": [{"measurement": "IC50", "setting": "[1]", "value": 2.59, "unit": "µM"}, {"measurement": "IC50", "setting": "[2]", "value": 1.24, "unit": "µM"}, {"measurement": "Ratio IC50", "setting": "Homo sapiens", "value": 2.1}, {"measurement": "inhibition of growth at 100 µM", "setting": "HeLa", "value": 17, "unit": "%"}]}
{"smiles": "O=C1/C(=C/c2cccc(F)c2)NS(=O)(=O)c2ccccc21", "values": [{"measurement": "IC50", "setting": "[1]", "value": 3.19, "unit": "µM"}, {"measurement": "IC50", "setting": "[2]", "value": 9.93, "unit": "µM"}, {"measurement": "Ratio IC50", "setting": "Homo sapiens", "value": 0.3}, {"measurement": "inhibition of growth at 100 µM", "setting": "HeLa", "value": 53, "unit": "%"}]}
{"smiles": "O=C1/C(=C/c2ccc(Cl)cc2Cl)NS(=O)(=O)c2ccccc21", "values": [{"measurement": "IC50", "setting": "[1]", "value": "> 200", "unit": "µM"}, {"measurement": "IC50", "setting": "[2]", "value": 4.96, "unit": "µM"}, {"measurement": "Ratio IC50", "setting": "Homo sapiens", "value": "> 53"}, {"measurement": "inhibition of growth at 100 µM", "setting": "HeLa", "value": 59, "unit": "%"}]}
{"smiles": "O=C1/C(=C/c2ccccc2Br)NS(=O)(=O)c2ccccc21", "values": [{"measurement": "IC50", "setting": "[1]", "value": "> 200", "unit": "µM"}, {"measurement": "IC50", "setting": "[2]", "value": 7.43, "unit": "µM"}, {"measurement": "Ratio IC50", "setting": "Homo sapiens", "value": "> 1"}, {"measurement": "inhibition of growth at 100 µM", "setting": "HeLa", "value": 53, "unit": "%"}]}
{"smiles": "Cc1ccccc1/C=C1\\NS(=O)(=O)c2ccccc2C1=O", "values": [{"measurement": "IC50", "setting": "[1]", "value": 2.36, "unit": "µM"}, {"measurement": "IC50", "setting": "[2]", "value": 3.75, "unit": "µM"}, {"measurement": "Ratio IC50", "setting": "Homo sapiens", "value": 0.6}, {"measurement": "inhibition of growth at 100 µM", "setting": "HeLa", "value": 7, "unit": "%"}]}
{"smiles": "O=C1/C(=C/c2ccc(Cl)cc2)NS(=O)(=O)c2ccccc21", "values": [{"measurement": "IC50", "setting": "[1]", "value": 0.25, "unit": "µM"}, {"measurement": "IC50", "setting": "[2]", "value": 4.35, "unit": "µM"}, {"measurement": "Ratio IC50", "setting": "Homo sapiens", "value": 0.1}, {"measurement": "inhibition of growth at 100 µM", "setting": "HeLa", "value": 55, "unit": "%"}, {"measurement": "inhibition", "setting": "[3]", "value": "Active"}, {"measurement": "Ratio IC50", "setting": "[4]", "value": 80}]}
{"smiles": "O=C1/C(=C/c2ccc(Br)cc2)NS(=O)(=O)c2ccccc21", "values": [{"measurement": "IC50", "setting": "[1]", "value": 1.43, "unit": "µM"}, {"measurement": "IC50", "setting": "[2]", "value": 3.69, "unit": "µM"}, {"measurement": "Ratio IC50", "setting": "Homo sapiens", "value": 0.4}, {"measurement": "inhibition of growth at 100 µM", "setting": "HeLa", "value": 59, "unit": "%"}]}
{"smiles": "O=C1/C(=C/c2cccc(Cl)c2)NS(=O)(=O)c2ccccc21", "values": [{"measurement": "IC50", "setting": "[1]", "value": "> 200", "unit": "µM"}, {"measurement": "IC50", "setting": "[2]", "value": 3.77, "unit": "µM"}, {"measurement": "Ratio IC50", "setting": "Homo sapiens", "value": "> 50"}, {"measurement": "inhibition of growth at 100 µM", "setting": "HeLa", "value": 64, "unit": "%"}]}
{"smiles": "O=C1/C(=C/c2cccc(Br)c2)NS(=O)(=O)c2ccccc21", "values": [{"measurement": "IC50", "setting": "[1]", "value": "> 200", "unit": "µM"}, {"measurement": "IC50", "setting": "[2]", "value": 2.55, "unit": "µM"}, {"measurement": "Ratio IC50", "setting": "Homo sapiens", "value": "> 26"}, {"measurement": "inhibition of growth at 100 µM", "setting": "HeLa", "value": 65, "unit": "%"}]}
{"smiles": "COc1ccc(/C=C2\\NS(=O)(=O)c3ccccc3C2=O)cc1", "values": [{"measurement": "IC50", "setting": "[1]", "value": 4.04, "unit": "µM"}, {"measurement": "IC50", "setting": "[2]", "value": 1.53, "unit": "µM"}, {"measurement": "Ratio IC50", "setting": "Homo sapiens", "value": 2.6}, {"measurement": "inhibition of growth at 100 µM", "setting": "HeLa", "value": 11, "unit": "%"}]}
{"smiles": "c1ccc([C@H]2CN3CCSC3=N2)cc1", "note": "[LEVAMISOLE]", "values": [{"measurement": "IC50", "setting": "[2]", "value": "> 200", "unit": "µM"}]}
{"smiles": "N[C@@H](Cc1ccccc1)C(=O)O", "note": "[PHENYLALANINE]", "values": [{"measurement": "IC50", "setting": "[1]", "value": "> 200", "unit": "µM"}, {"measurement": "Ratio IC50", "setting": "Homo sapiens", "value": "> 2"}]}
{"smiles": "COc1cccc(/C=C2\\NS(=O)(=O)c3ccccc3C2=O)c1", "values": [{"measurement": "IC50", "setting": "[1]", "value": "> 200", "unit": "µM"}, {"measurement": "IC50", "setting": "[2]", "value": 1.04, "unit": "µM"}, {"measurement": "Ratio IC50", "setting": "Homo sapiens", "value": "> 190"}, {"measurement": "inhibition of growth at 100 µM", "setting": "HeLa", "value": 39, "unit": "%"}, {"measurement": "inhibition", "setting": "[5]", "value": "Active"}]}
{"smiles": "O=C1/C(=C/c2ccc(F)cc2)NS(=O)(=O)c2ccccc21", "values": [{"measurement": "IC50", "setting": "[1]", "value": 1.35, "unit": "µM"}, {"measurement": "IC50", "setting": "[2]", "value": 3.06, "unit": "µM"}, {"measurement": "Ratio IC50", "setting": "Homo sapiens", "value": 0.4}, {"measurement": "inhibition of growth at 100 µM", "setting": "HeLa", "value": 41, "unit": "%"}]}
{"smiles": "O=C1/C(=C/c2cccc(O)c2)NS(=O)(=O)c2ccccc21", "values": [{"measurement": "IC50", "setting": "[1]", "value": 3.57, "unit": "µM"}, {"measurement": "IC50", "setting": "[2]", "value": 1.21, "unit": "µM"}, {"measurement": "Ratio IC50", "setting": "Homo sapiens", "value": 3}, {"measurement": "inhibition of growth at 100 µM", "setting": "HeLa", "value": 15, "unit": "%"}]}
{"smiles": "O=C1/C(=C/c2c(F)cccc2F)NS(=O)(=O)c2ccccc21", "values": [{"measurement": "IC50", "setting": "[1]", "value": 1.53, "unit": "µM"}, {"measurement": "IC50", "setting": "[2]", "value": 10.6, "unit": "µM"}, {"measurement": "Ratio IC50", "setting": "Homo sapiens", "value": 0.1}, {"measurement": "inhibition of growth at 100 µM", "setting": "HeLa", "value": 17, "unit": "%"}]}
